Ecoli rRNA inh: reduced GFP signal of wild-type E. coli, primary screen, bacterial rRNA inhibitor project, GFP/RFP fluorescence, OD600, single point | E. coli WT GFP vs humanized-ribosome RFP mutants, 24 h; stronger effect = lower value; DMSO median 0, no signal -100 | GFP signal change (wild-type ribosome), % (concentration not given with the values) | actives 1.6% (n = 350,000) | AID 720706, 2013;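 active = significant combined selectivity score with lowered wild-type GFP, culture density cut under 30%, mutant RFP and density less affected; inactive = any of these conditions unmet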
LGR2 antag: inhibitors of bursicon-induced LGR2 CRE-luciferase signal, primary screen, cell-based, HEK293, CRE-luciferase reporter, bursicon stimulation; Drosophila bursicon receptor LGR2 (rickets); bursicon-stimulated, 4 h; actives 0.35% (n = 380,000); inhibition, % at 9.99 µM;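 active = drop in luminescence signal, shown as inhibition above about 50% in the replicate tests, limit read from the data, passing the limit was not always enough; inconclusive = probably only some replicates passing the limit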;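 also: agonist challenge used bursicon conditioned medium at about half maximal strength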
EWS-Fli inh: EWS/Fli-driven NR0B1 reporter inhibitors, primary screen, A673 cells, NR0B1 luciferase, luminescence, MLPCN library. viability-normalised. inhibition, % at 12.6 µM. actives 0.67% (n = 350,000);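 active = mean inhibition of at least 50% after viability correction, with every replicate also passing that limit; inconclusive = mean reaches 50% but only one of two replicates passes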;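 also: firefly luciferase signal divided by Alamar Blue viability fluorescence both relative to DMSO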
E-sel inducer: E-selectin induction in HUVECs, primary screen, imaging, HUVEC, immunofluorescence imaging, single point | P16581 | normalized: neutral wells 0, TNF-alpha wells 100 | activation, % at 7.58 µM | actives 0.37% (n = 260,000) | AID 686992, 2013;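 active = mean E-selectin-positive cell signal at least 10% of the positive control, reached in at least 60% of replicates, without over 20% cell loss; inconclusive = no rule given, readout overlaps actives, possibly toxicity-flagged; inactive = the rest, including those meeting only one limit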
Target sequence (P16581 whole entry, looked up): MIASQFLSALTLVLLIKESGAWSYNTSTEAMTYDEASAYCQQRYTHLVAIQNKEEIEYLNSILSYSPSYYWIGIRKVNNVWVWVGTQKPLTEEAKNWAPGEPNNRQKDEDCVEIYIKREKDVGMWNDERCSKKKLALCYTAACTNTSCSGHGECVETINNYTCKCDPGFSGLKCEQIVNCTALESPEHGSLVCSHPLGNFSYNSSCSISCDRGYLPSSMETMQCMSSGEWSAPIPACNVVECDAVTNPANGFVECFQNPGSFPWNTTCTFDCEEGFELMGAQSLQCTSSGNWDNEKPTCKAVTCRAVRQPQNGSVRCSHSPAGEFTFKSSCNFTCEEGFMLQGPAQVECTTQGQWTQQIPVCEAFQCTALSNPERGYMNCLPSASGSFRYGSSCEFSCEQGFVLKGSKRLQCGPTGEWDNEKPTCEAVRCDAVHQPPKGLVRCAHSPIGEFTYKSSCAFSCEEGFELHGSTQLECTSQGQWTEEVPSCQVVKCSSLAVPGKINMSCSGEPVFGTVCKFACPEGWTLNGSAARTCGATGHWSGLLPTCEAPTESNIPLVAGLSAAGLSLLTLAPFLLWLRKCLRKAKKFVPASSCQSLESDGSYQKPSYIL
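Assay system: HUVEC, human umbilical vein endothelial cells / Amount: 3,000 HUVEC/well / Controls: TNF-alpha positive control, DMSO neutral control / Compound dosing: single concentration / Medium: EGM-2 over gelatin coat / Evaluation: percent E-selectin-positive cells / Signal: immunofluorescence imaging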
Large screens that a line does not name were inactive. Shown are actives, neighbours in structure and some others; about 2.4% of the full set was active somewhere.

COc1ccccc1CNC(=O)CCCc1cn(C)c2ccccc12	none
CNS(=O)(=O)c1cc(N(C)S(=O)(=O)c2ccc(C)cc2)c(C)cc1C	Ecoli rRNA inh -45 (no result: E-sel inducer)
C[C@@H]1CN([C@@H](C)CO)C(=O)c2cc(NC(=O)Nc3ccc4c(c3)OCO4)ccc2O[C@@H](C)CCCCO[C@H]1CN(C)C(=O)Nc1ccccc1	none
Cc1ccc2c(c1)c(C1=c3ccccc3=NC1=O)c(O)n2C	EWS-Fli inh 64
c1ccc(-c2cc3ccccc3nc2N2CCCC2)cc1	none (no result: Ecoli rRNA inh, EWS-Fli inh, E-sel inducer)
CO[C@H]1CN(C)C(=O)c2cc(NC(=O)C3CCC3)ccc2OC[C@H](C)N(C)C[C@@H]1C	none
CC(=O)Nc1ccc2c(c1)CC(=O)N(C)C[C@H](C)[C@H](CN(C)C(=O)NC(C)C)O2	none (no result: LGR2 antag, EWS-Fli inh, E-sel inducer)
C#CCOCCOCCOCCNc1nc(N2CCN(C(=O)CCCCCCCCCCNC(=O)Cn3cc(C[C@@H](C)O)nn3)CC2)nc(N2CCN(C(=O)CCCCCCCCCCNC(=O)[C@@H](CCC(=O)O)n3cc(CCCCCN)nn3)CC2)n1	none (no result: LGR2 antag)
Cc1ccc(-c2cc(C(=O)O)c3ccccc3n2)s1	none
Clc1ccc2c(c1)C1CC2CCN1Cc1ccccc1 (stereo unspecified)	none
O=C(/C=C/c1ccc(O)c(O)c1)c1ccccc1O	Ecoli rRNA inh -32
CC(=O)c1ccc(Nc2cc(C)nc3c(C)cc(C)cc23)cc1	LGR2 antag 99.1 (no result: E-sel inducer)
C[C@@H]1CCCCO[C@H](CN(C)CC2CCCCC2)[C@H](C)CN([C@H](C)CO)C(=O)c2cc(NS(=O)(=O)c3ccc(Cl)cc3)ccc2O1	EWS-Fli inh 63
Nc1ccc(Sc2nc3ccccc3[nH]2)cc1	Ecoli rRNA inh -21.8
Cc1cccc(C)c1NC(=O)CN(C)C(C)C(=O)Nc1ccccc1-c1ccccc1 (stereo unspecified)	Ecoli rRNA inh -25.1
COc1ccc(S(=O)(=O)Nc2ccc3c(c2)CC(=O)N([C@H](C)CO)C[C@H](C)[C@H](CN(C)C(=O)NC2CCCCC2)O3)cc1	E-sel inducer 76
Cc1cc(Br)cn2c(Cc3cccc(F)c3)c(-c3ccc(Cl)cc3)nc12	Ecoli rRNA inh -32
CC(C)Oc1ccc(C(=O)NC(=S)Nc2ccc(Cl)c(C(=O)O)c2)cc1	Ecoli rRNA inh -20.6
CCOc1ccccc1Nc1ccnc2cc(Cl)ccc12	none (no result: E-sel inducer)
COc1ccc(OC)c(NC(=O)COC(=O)c2c3c(nc4ccccc24)CCCC3)c1	Ecoli rRNA inh -28, LGR2 antag 71 (no result: E-sel inducer)
Cc1ccc(C(=O)Nc2ccccc2C(=O)O)cc1S(=O)(=O)Nc1ccc(Br)cc1	Ecoli rRNA inh -36
CCCNC(=O)N1CCC2(CC1)CN(C(=O)NC1CCCC1)[C@@H](CO)c1[nH]c3cc(OC)ccc3c12	none
N#Cc1cccc(-c2csc(C(O)(c3ccccc3)C(F)(F)F)n2)c1 (stereo unspecified)	EWS-Fli inh 58
COCCOC(=O)N1C(=O)[C@@]2(c3ccccc31)[C@H](c1ccccc1OCCO)N1[C@H](c3ccccc3)[C@H](c3ccccc3)OC(=O)[C@H]1[C@@H]2C(=O)N1CCCCCCC1	none (no result: Ecoli rRNA inh, LGR2 antag, E-sel inducer)
COc1cccc(CN(C)C(=S)Nc2ccc(C)c(C)c2)c1	Ecoli rRNA inh -25
CNC[C@H]1Oc2ccc(NC(=O)C3CCCCC3)cc2C(=O)N([C@@H](C)CO)C[C@@H]1C	none
CCn1c2ccccc2c2cc(CNCCCN3CCOCC3)ccc21	none
C[C@H](CO)N1C[C@H](C)[C@H](CN(C)C(=O)Nc2ccc(C(F)(F)F)cc2)OCCCC[C@H](C)Oc2ccc(NC(=O)CCC(F)(F)F)cc2C1=O	LGR2 antag 65
COc1cccc(/C=N/Nc2ncccc2[N+](=O)[O-])c1OC	LGR2 antag 97, EWS-Fli inh 66 (no result: E-sel inducer)
c1ccc(COn2nnc3ccccc32)c(COn2nnc3ccccc32)c1	Ecoli rRNA inh -43 (no result: E-sel inducer)
Cc1ccc(Cn2ccsc2=NC(=O)COC(=O)c2ccc(O)cc2O)cc1	Ecoli rRNA inh -26 (no result: EWS-Fli inh)
COc1cccc(C(=O)O/N=C(\N)c2ccccn2)c1	LGR2 antag 101
CCC1CCCCN1S(=O)(=O)c1ccc(NC(=O)c2ccncc2)cc1 (stereo unspecified)	none (no result: EWS-Fli inh)
COc1cccc(Oc2cn[nH]c2-c2ccc(O)cc2O)c1	none (no result: Ecoli rRNA inh, EWS-Fli inh, E-sel inducer)
COc1ccc(-c2ccc(C3[C@H]4CNC[C@@H]3N4Cc3ccc4c(c3)OCO4)cc2)cc1 (stereo partly specified)	none
CO[C@@H]1CN(C)C(=O)c2cc(NC(=O)C3CCOCC3)ccc2OC[C@@H](C)N(Cc2nccs2)C[C@@H]1C	none
Cc1ccc(-c2nc(C#N)c(NCC3CCCO3)o2)cc1 (stereo unspecified)	Ecoli rRNA inh -24 (no result: E-sel inducer)
O=[N+]([O-])c1ccc(N2CCN(S(=O)(=O)c3ccccc3)CC2)cc1NCC1CCCO1 (stereo unspecified)	none (no result: Ecoli rRNA inh, EWS-Fli inh)
O=c1c(Cl)c(Cl)cnn1-c1ccccc1	LGR2 antag 104, EWS-Fli inh 70 (no result: E-sel inducer)
CC(C)C(=O)N[C@H]1CCC2C3CC=C4C[C@@H](O)CC[C@]4(C)C3CC[C@@]21C (stereo partly specified)	none
C[C@H]1CN(C)C(=O)c2cc(N(C)C)ccc2O[C@H]1CN(C)S(C)(=O)=O	none (no result: LGR2 antag, EWS-Fli inh, E-sel inducer)
CO[C@@H]1CN(C)C(=O)c2ccc(NC(=O)C3CC3)cc2OC[C@H](C)N(CC2CCCC2)C[C@H]1C	none
O=C(Nc1ccc2c(c1)OCCO2)c1ccccn1	LGR2 antag 76.8
O=C(C[C@H]1C=C[C@H](NC(=O)CC2CC2)[C@@H](CO)O1)NCC(F)(F)F	none (no result: EWS-Fli inh)
COc1cc(NC(=S)NCc2cccnc2)cc(OC)c1OC	E-sel inducer 27
COc1ccc(Nc2nc(N)c([N+](=O)[O-])c(N3CCN(C)CC3)n2)cc1	none
CCNC(=O)/C=C/c1ccccc1[N+](=O)[O-]	E-sel inducer 31
CCCCC(=O)NC(=S)Nc1cccc(NC(=O)c2ccccc2)c1	Ecoli rRNA inh -19 (no result: E-sel inducer)
CCOC(=O)c1sc2nc(CSc3ccccc3Cl)[nH]c(=O)c2c1C	none
COc1ccc(S(=O)(=O)Nc2ccc3c(c2)C(=O)N([C@@H](C)CO)C[C@@H](C)[C@H](CN(C)S(=O)(=O)c2ccc(C)cc2)OCCCC[C@H](C)O3)cc1	none (no result: E-sel inducer)
C[C@@H]1CN([C@@H](C)CO)C(=O)Cc2cc(NC(=O)Nc3ccc(C(F)(F)F)cc3)ccc2O[C@@H]1CN(C)C(=O)NC1CCCCC1	EWS-Fli inh 59
NNc1nc2c(Cl)ccc(Cl)c2s1	Ecoli rRNA inh -26
